The record followed here is ChEMBL document CHEMBL1139579, “Structure-activity relationship of a series of cyclohexylpiperidines bearing an amide side chain as antagonists of the human melanocortin-4 receptor” (Bioorg Med Chem Lett, 2005).

The target in experiment [1] is T1, Melanocortin receptor 4 (Homo sapiens, UniProt P32245). Put plainly: Stimulation of cAMP levels in the HEK293 cell line at 10 uM. The class given is functional, cell-based. The method, boiled down:
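Agonism was measured as cAMP levels in HEK293 cells stably expressing human MC4R. The test ligand was applied at 10 μM, and the response was expressed relative to the response to α-MSH.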
On the technique in general: cAMP levels reflect the balance of adenylyl cyclase and phosphodiesterase activity.

For experiment [2], the target named is T1, Melanocortin receptor 4. Put plainly: Inhibition of [125I]NDP-MSH (radioligand) binding to the hMC4R stably expressed in HEK293 cells. The class given is cell-based. An outline of the steps: (§1)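 Competition binding was run on HEK293 cells stably transfected with human MC1R, MC3R, MC4R or MC5R, each receptor in its own line. The radioligand was [125I]-NDP-MSH. For the MC4R values, data are the average of two to three independent measurements.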

In experiment [3] the target is T2, Melanocortin receptor 3 (Homo sapiens, UniProt P41968). Put plainly: Inhibition of [125I]-NDP-MSH (radioligand) binding to the human MC3R stably expressed in HEK293 cells. It is filed as cell-based. An outline of the steps: as §1
For experiment [4], the target named is Melanocortin receptor 5 (Homo sapiens, UniProt P33032). Put plainly: Inhibition of [125I]NDP-MSH (radioligand) binding to the human MC5R stably expressed in HEK293 cells. It is filed as cell-based. An outline of the steps:
as §1

The target in experiment [5] is T1, Melanocortin receptor 4. Put plainly: Inhibition of [125I]-AgRP(83132) (radioligand) binding to the hMC4R stably expressed in HEK293 cells;. The class given is cell-based. An outline of the steps: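 Competition binding was run on HEK293 cells stably transfected with human MC4R. The radioligand was [125I]-AgRP(83–132).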
Experiment [6] has as its system HEK293. In words: Dose-dependent inhibition of cAMP production stimulated by 10 nM a-MSH in HEK293 cells;. It is filed as functional, cell-based, Homo sapiens. The method, boiled down: (§2)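 Functional antagonism was measured as inhibition of cAMP production in HEK293 cells stably expressing human MC4R. Cells were stimulated with 10 nM α-MSH, and the test ligand was applied over a range of concentrations.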

Experiment [7] has as its target Melanocyte-stimulating hormone receptor (Homo sapiens, UniProt Q01726). Put plainly: Inhibition of [125I]NDP-MSH (radioligand) binding to human MC1R at 10 um concentration stably expressed in HEK293 cells. The conditions noted are these: hek293. The class given is cell-based. An outline of the steps: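 Competition binding was run on HEK293 cells stably expressing human MC1R, with [125I]-NDP-MSH as the radioligand. The value is percent inhibition of binding with the test ligand at 10 µM.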

In experiment [8] the target is T2, Melanocortin receptor 3. In words: Inhibition of [125I]NDP-MSH (radioligand) binding to the human MC3R stably expressed in HEK293 cells. The class given is cell-based. An outline of the steps:
as §1

Experiment [9] relates to HEK293. In words: Dose-dependent inhibition of cAMP production stimulated by 10 nM a-MSH in HEK293 cells. The class given is functional, cell-based. Particulars: Homo sapiens. An outline of the steps:
as §2

T2 sequence (P41968 whole entry): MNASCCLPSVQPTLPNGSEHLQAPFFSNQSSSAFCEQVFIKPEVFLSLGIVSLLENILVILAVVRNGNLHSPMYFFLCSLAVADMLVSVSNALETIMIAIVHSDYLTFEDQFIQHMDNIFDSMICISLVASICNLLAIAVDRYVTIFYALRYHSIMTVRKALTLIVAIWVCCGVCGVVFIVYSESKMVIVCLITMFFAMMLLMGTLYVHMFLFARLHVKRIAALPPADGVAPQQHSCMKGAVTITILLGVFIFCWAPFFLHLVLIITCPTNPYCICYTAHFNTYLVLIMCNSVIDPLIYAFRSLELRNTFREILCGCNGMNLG
T1 sequence (P32245 whole entry): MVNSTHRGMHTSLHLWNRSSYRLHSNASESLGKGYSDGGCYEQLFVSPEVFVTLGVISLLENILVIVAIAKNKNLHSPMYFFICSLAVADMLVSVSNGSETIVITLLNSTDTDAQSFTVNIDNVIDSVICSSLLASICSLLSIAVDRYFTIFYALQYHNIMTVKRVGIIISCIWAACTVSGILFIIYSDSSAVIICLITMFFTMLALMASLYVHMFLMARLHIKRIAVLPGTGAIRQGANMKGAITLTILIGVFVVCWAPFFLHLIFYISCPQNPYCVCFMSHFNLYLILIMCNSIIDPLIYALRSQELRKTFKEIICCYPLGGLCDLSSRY
Sequence of Melanocortin receptor 5 (P33032 whole entry): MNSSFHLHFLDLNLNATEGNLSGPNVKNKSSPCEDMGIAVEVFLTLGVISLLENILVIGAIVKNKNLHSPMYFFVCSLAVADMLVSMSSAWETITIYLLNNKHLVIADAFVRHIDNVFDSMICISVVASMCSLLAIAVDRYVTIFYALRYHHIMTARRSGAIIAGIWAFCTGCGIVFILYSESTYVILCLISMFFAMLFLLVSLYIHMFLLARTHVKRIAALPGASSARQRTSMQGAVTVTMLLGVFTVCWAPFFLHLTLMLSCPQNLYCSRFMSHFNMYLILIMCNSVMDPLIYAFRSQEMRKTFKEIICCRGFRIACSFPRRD
Sequence of Melanocyte-stimulating hormone receptor (Q01726 whole entry): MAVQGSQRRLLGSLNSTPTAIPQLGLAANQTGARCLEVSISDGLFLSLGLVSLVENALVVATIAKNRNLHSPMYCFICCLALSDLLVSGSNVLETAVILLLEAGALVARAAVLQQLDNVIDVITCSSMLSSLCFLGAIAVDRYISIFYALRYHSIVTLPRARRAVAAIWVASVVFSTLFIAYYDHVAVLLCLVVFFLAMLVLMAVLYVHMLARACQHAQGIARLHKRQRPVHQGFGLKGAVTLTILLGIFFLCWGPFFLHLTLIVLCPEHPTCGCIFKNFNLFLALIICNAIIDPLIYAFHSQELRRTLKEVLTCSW

In [1], `NCCC(=O)N[C@H](Cc1ccc(Cl)cc1Cl)C(=O)N1CCN(C2(CNC(=O)Cc3ccccc3)CCCCC2)CC1` had a Stimulation of 1.6%. Also, the inhibition constant Ki in experiment [2] turned out to be 8.8 nM; in [3], 710 nM; in experiment [4] it was 920 nM; in experiment [5] it was 6.4 nM. In addition, inhibition in [6] was half-maximal at 260 nM (IC50). This compound returned an Inhibition in [7] of 47%.

Compound `NCCC(=O)N[C@H](Cc1ccc(Cl)cc1Cl)C(=O)N1CCN(C2(CNCc3cccs3)CCCCC2)CC1` showed a Stimulation in [1] of 8.1%. Besides, the Ki in experiment [2] stood at 12 nM; in experiment [4] it was 1900 nM; in [8], 2400 nM.

For `NCCC(=O)N[C@H](Cc1ccc(Cl)cc1Cl)C(=O)N1CCN(C2(CNCCc3ccccc3)CCCCC2)CC1`, in experiment [1], the Stimulation is 0.4%. Also, the inhibitory constant (Ki) in experiment [2] amounted to 11 nM; in experiment [3], 3200 nM; in experiment [4], 1200 nM. The compound also came in with a half-inhibitory concentration (IC50) in [9] of 430 nM. Besides, the Inhibition in experiment [7] is recorded as 44%.

By Ki is commonly meant a dissociation constant, usually derived from enzyme kinetics or from competition with a known ligand. A lower Ki goes with tighter binding. The term IC50 denotes the concentration that gives 50% inhibition. A lower IC50 goes with greater potency. What is called Inhibition is the drop in the measured response relative to a control, in per cent. Read a high Inhibition as strong suppression.
